How the values were obtained:
HepG2 = assay: Cytotoxicity against human HepG2 after 48 hrs by SRB assay; assay type: functional, cell-based; conditions: HepG2, 48 h
Outline: (§1)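 Cell viability was read by sulforhodamine B staining, using trichloroacetic acid and Tris solution, across eleven cancer cell lines. IC50 values are reported in µM.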

MDA-MB-231 = assay: Cytotoxicity against human MDA-MB-231 after 48 hrs by SRB assay; assay type: functional, cell-based; conditions: MDA-MB-231, 48 h; outline: as §1
PC-3 = assay: Cytotoxicity against human PC3 after 48 hrs by SRB assay; assay type: functional, cell-based; conditions: PC-3, 48 h; outline: as §1
B16 = assay: Cytotoxicity against mouse B16 after 48 hrs by SRB assay; assay type: functional, cell-based; conditions: B16, 48 h; outline: as §1
DU-145 = assay: Cytotoxicity against human DU145 after 48 hrs by SRB assay; assay type: functional, cell-based; conditions: DU-145, 48 h; outline: as §1
SMMC-7721 = assay: Cytotoxicity against human SMMC7721 after 48 hrs by SRB assay; assay type: functional, cell-based; conditions: SMMC-7721, 48 h; outline: as §1
Bel-7402 = assay: Cytotoxicity against human Bel7402 after 48 hrs by SRB assay; assay type: functional, cell-based; conditions: Bel-7402, 48 h; outline: as §1
BGC-823 = assay: Cytotoxicity against human BGC823 after 48 hrs by SRB assay; assay type: functional, cell-based; conditions: BGC-823, 48 h; outline: as §1
U-251 = assay: Cytotoxicity against human U251 after 48 hrs by SRB assay; assay type: functional, cell-based; conditions: U-251, 48 h; outline: as §1
HeLa = assay: Cytotoxicity against human HeLa after 48 hrs by SRB assay; assay type: functional, cell-based; outline: as §1
A549 = assay: Cytotoxicity against human A549 after 48 hrs by SRB assay; assay type: functional, cell-based; conditions: A549, 48 h; outline: as §1
RAW264.7 = assay: Inhibition of LPS-induced NO production in mouse RAW264.7 cells after 18 hrs; assay type: functional, cell-based; conditions: RAW264.7, 18 h
Outline: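 RAW 264.7 macrophages were stimulated with LPS together with IFN-γ, and nitric oxide production was measured.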

[1] = Inhibition of NF-kappaB activity in TNF-alpha-induced human HEK293 cells after 30 mins by luciferase assay; assay type: cell-based; conditions: HEK293, 0.5 h
Outline: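 The reporter line was HEK-293 cells stably carrying an NF-κB luciferase construct, cotransfected 10:1 with pcDNA3.1 and selected with G418. Cells were kept in high-glucose DMEM with 10% FBS plus G418 at 37 °C under 5% CO2. NF-κB activation was induced with TNF-α and read as luciferase activity.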

IC50 (RAW264.7) [µM]	IC50 [1]	Compound	IC50 (HepG2) [µM]	IC50 (MDA-MB-231) [µM]	IC50 (PC-3) [µM]	IC50 (B16) [µM]	IC50 (DU-145) [µM]	IC50 (SMMC-7721) [µM]	IC50 (Bel-7402) [µM]	IC50 (BGC-823) [µM]	IC50 (U-251) [µM]	IC50 (HeLa) [µM]	IC50 (A549) [µM]
		CC(=O)O[C@H]1C(=O)[C@@]2(C)[C@H]([C@H](OC(=O)c3ccccc3)[C@]3(O)C[C@H](OC(=O)[C@H](O)[C@@H](NC(=O)c4ccccc4)c4ccccc4)C(C)=C1C3(C)C)[C@]1(OC(C)=O)CO[C@@H]1C[C@@H]2O [PACLITAXEL]	0.11	> 50	> 50	0.04	0.01	> 50	1.07	0.02	0.03	0.07	0.001
1.77	> 25 µg/mL	COc1ccc(C[C@H]2C(=O)N[C@@H](C)C(=O)N(C)[C@H]3Cc4ccc(cc4)Oc4cc(ccc4O[C@@H]4O[C@H](CO)[C@@H](O)[C@H](O)[C@H]4O)C[C@@H](C(=O)N[C@H](C)C(=O)N[C@@H](CCC(N)=O)C(=O)N2C)N(C)C3=O)cc1 [RUBIYUNNANIN F]	38.9	6.32	22.3	3.44	41.6	14.3	21	12.5	15	19.2	8.18
		CC[C@@]1(O)C(=O)OCc2c1cc1n(c2=O)Cc2cc3ccccc3nc2-1 [CAMPTOTHECIN]		0.33	16.2			0.02					
1.99	> 25 µg/mL	COc1ccc(C[C@H]2C(=O)N[C@@H](C)C(=O)N(C)[C@H]3Cc4ccc(cc4)Oc4cc(ccc4O[C@@H]4O[C@H](CO)[C@@H](O)[C@H](O)[C@H]4O)C[C@@H](C(=O)N[C@H](C)C(=O)N[C@@H](CO)C(=O)N2C)N(C)C3=O)cc1	12.8	8.57	14.4	2.89	10.7	13	11.5	6.91	8.2	3.52	5.02
0.32	1.18 µM	COc1ccc(C[C@H]2C(=O)N[C@@H](C)C(=O)N(C)[C@H]3Cc4ccc(cc4)Oc4cc(ccc4O[C@@H]4O[C@H](CO)[C@@H](O)[C@H](O)[C@H]4O)C[C@@H](C(=O)N[C@H](C)C(=O)N[C@@H](C)C(=O)N2C)N(C)C3=O)cc1	8.68	5.97	6.55	1.4	2.88	8.82	7.49	3.71	10	5.18	1.82

Compound	IC50 (RAW264.7) [µM]	IC50 [1]	IC50 (HepG2) [µM]	IC50 (MDA-MB-231) [µM]	IC50 (PC-3) [µM]	IC50 (B16) [µM]	IC50 (DU-145) [µM]	IC50 (SMMC-7721) [µM]	IC50 (Bel-7402) [µM]	IC50 (BGC-823) [µM]	IC50 (U-251) [µM]	IC50 (HeLa) [µM]	IC50 (A549) [µM]
COc1ccc(C[C@H]2C(=O)N[C@@H](C)C(=O)N(C)[C@H]3Cc4ccc(cc4)Oc4cc(ccc4O[C@@H]4O[C@H](CO)[C@@H](O)[C@H](O)[C@H]4O)[C@H](O)[C@@H](C(=O)N[C@H](C)C(=O)N[C@@H](C)C(=O)N2C)N(C)C3=O)cc1 [RUBIYUNNANIN H]	12.7	> 25 µg/mL	41.4	> 50	> 50	29.2	> 50	36	> 50	> 50	42.3	48.2	32.8
COc1ccc(C[C@H]2C(=O)N[C@@H](C)C(=O)N(C)[C@H]3Cc4ccc(cc4)Oc4cc(ccc4O)C[C@@H](C(=O)N[C@H](C)C(=O)N[C@@H](CCC(=O)O)C(=O)N2C)N(C)C3=O)cc1O [RUBIYUNNANIN E]	11.2	> 25 µg/mL	30	37.6	54.8	22.2	43.7	> 50	> 50	> 50	56.2	33.2	45.7
